Experimental data: ChEMBL document CHEMBL4725354 (J Med Chem, 2020); call rule not given here

test system: MDCK-II; experiment: Cytotoxicity against MDCK2 cells assessed as reduction in cell viability at 10 uM after 72 hrs by MTT assay; assay type: cell-based, Canis lupus familiaris; conditions: dog
Procedure, shortened: (§1)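 Single-concentration screen at 10 µM in MDCK II BCRP and parental MDCK II cells. MTT assay, 72 h at 37 °C, 5% CO2. Viability referenced to culture medium (100%) and 10% DMSO (0%). Mean ± SEM of at least three independent experiments with duplicates.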

SMILES	Activity
COc1cccc(Nc2cc(C)nc(-c3ccccc3)n2)c1	Non-Toxic
Cc1cc(Nc2cccc(O)c2)nc(-c2ccccc2)n1	Non-Toxic
Cc1cc(Nc2ccc(C#N)c(Br)c2)nc(-c2ccccc2)n1	Non-Toxic
Cc1cc(Nc2cccc([N+](=O)[O-])c2)nc(-c2ccccc2)n1	Non-Toxic
COc1cc(Nc2cc(C)nc(-c3ccccc3)n2)ccc1Br	Non-Toxic

test system: not listed separately; experiment: Growth inhibition of MDCK2 cells over expressing human ABCG2 after 72 hrs by MTT assay; assay type: ADME, cell-based, Canis lupus familiaris, MDCK-II; conditions: dog, MDCK2 cells overexpressing human ABCG2
Procedure, shortened: (§2)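 MTT viability assay. Compound dilutions in culture medium (3.2 to 1000 µM as prepared). About 2,000 cells per well, 72 h at 37 °C, 5% CO2. Culture medium set as 100% and 10% DMSO as 0% viability. MTT added for 1 h, formazan dissolved in DMSO, absorbance read at 570 nm with 690 nm background. GI50 from nonlinear regression of absorbance vs log concentration; at least three independent experiments, duplicates, mean ± SEM.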

SMILES	GI50 at 72 h
C[S+](C)[O-] [DIMETHYL SULFOXIDE]	137000 nM
Cc1cc(Nc2ccc(C#N)c(Br)c2)nc(-c2ccccc2)n1	145000 nM

molecular target: T1, ATP-dependent translocase ABCB1 (Homo sapiens, UniProt P08183); experiment: Inhibition of human ABCB1 expressed in A2780/ADR cells preincubated for 30 mins followed by calcein AM addition and measured every 60 secs for 60 mins by fluorescence assay; assay type: cell-based; conditions: not given
Procedure, shortened: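 ABCB1 in A2780/ADR cells (kept resistant by one passage in 1 µM doxorubicin every 10 passages). 30,000 cells per well in Krebs-HEPES buffer, preincubated 30 min at 37 °C with inhibitor. Calcein AM added from a 3.125 µM solution. Fluorescence (ex 485, em 520 nm) read every 60 s for 60 min. Initial linear slopes vs log concentration fitted to give IC50.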

T1 sequence (P08183 whole entry): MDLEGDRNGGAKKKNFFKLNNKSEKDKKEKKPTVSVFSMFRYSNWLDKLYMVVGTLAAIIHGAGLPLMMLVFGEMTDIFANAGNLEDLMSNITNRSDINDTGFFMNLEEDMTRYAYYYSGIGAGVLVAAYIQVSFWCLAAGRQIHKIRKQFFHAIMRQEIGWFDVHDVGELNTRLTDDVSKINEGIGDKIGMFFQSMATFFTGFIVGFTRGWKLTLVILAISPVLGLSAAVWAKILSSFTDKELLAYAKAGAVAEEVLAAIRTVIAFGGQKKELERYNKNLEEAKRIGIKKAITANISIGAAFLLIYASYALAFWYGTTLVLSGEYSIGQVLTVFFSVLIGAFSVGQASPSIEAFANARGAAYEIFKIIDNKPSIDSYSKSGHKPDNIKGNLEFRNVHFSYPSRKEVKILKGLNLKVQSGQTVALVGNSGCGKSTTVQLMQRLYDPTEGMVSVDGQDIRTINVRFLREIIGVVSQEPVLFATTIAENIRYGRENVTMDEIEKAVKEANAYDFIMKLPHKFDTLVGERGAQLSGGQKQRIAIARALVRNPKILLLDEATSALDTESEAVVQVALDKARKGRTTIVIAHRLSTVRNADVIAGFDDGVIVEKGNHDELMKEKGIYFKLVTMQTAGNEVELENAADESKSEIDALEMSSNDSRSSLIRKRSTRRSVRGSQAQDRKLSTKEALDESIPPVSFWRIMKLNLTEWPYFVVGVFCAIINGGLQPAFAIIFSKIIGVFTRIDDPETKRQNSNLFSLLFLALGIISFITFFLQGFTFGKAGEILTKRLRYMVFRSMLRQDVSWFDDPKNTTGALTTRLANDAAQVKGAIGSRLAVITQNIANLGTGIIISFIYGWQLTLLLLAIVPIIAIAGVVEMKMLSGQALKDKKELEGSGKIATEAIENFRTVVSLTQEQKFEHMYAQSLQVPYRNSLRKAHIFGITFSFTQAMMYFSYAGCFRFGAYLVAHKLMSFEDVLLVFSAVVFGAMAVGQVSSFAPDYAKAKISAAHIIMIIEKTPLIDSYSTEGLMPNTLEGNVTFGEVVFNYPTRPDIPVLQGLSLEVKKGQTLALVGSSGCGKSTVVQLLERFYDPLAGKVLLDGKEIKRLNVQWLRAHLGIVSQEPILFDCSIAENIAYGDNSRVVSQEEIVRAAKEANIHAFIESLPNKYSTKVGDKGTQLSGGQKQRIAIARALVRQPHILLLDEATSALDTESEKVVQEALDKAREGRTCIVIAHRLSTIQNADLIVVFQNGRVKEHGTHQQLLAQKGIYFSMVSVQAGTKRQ

SMILES	IC50
COc1cccc(Nc2cc(C)nc(-c3ccccc3)n2)c1	13400 nM
COc1cc(Nc2cc(C)nc(-c3ccccc3)n2)ccc1Br	5030 nM

test system: MDCK-II; experiment: Cytotoxicity against MDCK2 cells over expressing human ABCG2 at 10 uM assessed as reduction in cell viability after 72 hrs by MTT assay; assay type: ADME, cell-based, Canis lupus familiaris; conditions: dog; procedure, shortened: as §1

SMILES	Activity
COc1cccc(Nc2cc(C)nc(-c3ccccc3)n2)c1	Non-Toxic
Cc1cc(Nc2cccc(O)c2)nc(-c2ccccc2)n1	Non-Toxic
Cc1cc(Nc2ccc(C#N)c(Br)c2)nc(-c2ccccc2)n1	Non-Toxic
Cc1cc(Nc2cccc([N+](=O)[O-])c2)nc(-c2ccccc2)n1	Non-Toxic
COc1cc(Nc2cc(C)nc(-c3ccccc3)n2)ccc1Br	Non-Toxic

molecular target: T1, ATP-dependent translocase ABCB1; experiment: Inhibition of human ABCB1-mediated multidrug resistance in human A2780/ADR cells assessed as potentiation of doxorubicin-induced cytotoxicity by measuring half maximal reversal concentration after 72 hrs by MTT assay; assay type: cell-based; conditions: not given

SMILES	inhibition (INH)
COc1cc(Nc2cc(C)nc(-c3ccccc3)n2)ccc1Br	Not Active

test system: not listed separately; experiment: Growth inhibition of MDCK2 cells after 72 hrs by MTT assay; assay type: cell-based, Canis lupus familiaris, MDCK-II; conditions: dog; procedure, shortened: as §2

SMILES	GI50 at 72 h
C[S+](C)[O-] [DIMETHYL SULFOXIDE]	123000 nM
Cc1cc(Nc2ccc(C#N)c(Br)c2)nc(-c2ccccc2)n1	188000 nM

molecular target: T2, ABCG2 (Homo sapiens, UniProt Q9UNQ0); experiment: Inhibition of human ABCG2 expressed in MDCK2 cells co-expressing GFP preincubated for 15 mins followed by pheophorbideA addition and measured after 2 hrs by flow cytometric analysis relative to control; assay type: cell-based, MDCK-II; conditions: probe pheophorbide A, read-out: Imax
T2 sequence (Q9UNQ0 whole entry): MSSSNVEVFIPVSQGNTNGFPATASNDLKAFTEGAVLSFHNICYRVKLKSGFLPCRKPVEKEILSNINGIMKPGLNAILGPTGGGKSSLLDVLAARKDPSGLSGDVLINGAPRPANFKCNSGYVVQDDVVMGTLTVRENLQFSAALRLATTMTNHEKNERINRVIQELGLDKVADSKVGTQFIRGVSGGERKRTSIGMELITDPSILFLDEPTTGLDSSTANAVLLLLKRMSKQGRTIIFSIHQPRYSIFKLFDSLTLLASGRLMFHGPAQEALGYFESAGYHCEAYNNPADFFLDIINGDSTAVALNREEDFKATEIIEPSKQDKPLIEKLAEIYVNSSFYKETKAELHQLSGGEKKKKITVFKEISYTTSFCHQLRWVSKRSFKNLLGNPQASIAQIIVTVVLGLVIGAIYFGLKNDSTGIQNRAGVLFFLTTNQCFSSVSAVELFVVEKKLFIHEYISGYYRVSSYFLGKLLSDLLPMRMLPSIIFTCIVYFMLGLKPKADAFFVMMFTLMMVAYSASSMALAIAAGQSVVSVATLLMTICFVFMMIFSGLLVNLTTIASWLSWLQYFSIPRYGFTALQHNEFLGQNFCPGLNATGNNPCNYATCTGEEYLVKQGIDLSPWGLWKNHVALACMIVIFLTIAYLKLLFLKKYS

SMILES	Emax at 2 h
COc1cccc(Nc2cc(C)nc(-c3ccccc3)n2)c1	100%
Cc1cc(Nc2cccc(O)c2)nc(-c2ccccc2)n1	59%
Cc1cc(Nc2ccc(C#N)c(Br)c2)nc(-c2ccccc2)n1	40%
Cc1cc(Nc2cccc([N+](=O)[O-])c2)nc(-c2ccccc2)n1	68%
COc1cc(Nc2cc(C)nc(-c3ccccc3)n2)ccc1Br	53%

test system: ABCG2; experiment: Therapeutic ratio of GI50 for Growth inhibition of MDCK2 cells over expressing human ABCG2 to IC50 for inhibition of human ABCG2 expressed in MDCK2 cells co-expressing GFP preincubated for 15 mins followed by pheophorbideA addition and measured after 2 hrs by flow cytometric analysis; assay type: toxicity, cell-based; conditions: dog, MDCK2 cells overexpressing human ABCG2, probe pheophorbide A; read-out: TI

SMILES	selectivity ratio at 2 h
Cc1cc(Nc2ccc(C#N)c(Br)c2)nc(-c2ccccc2)n1	2440

molecular target: T2, ABCG2; experiment: Inhibition of human ABCG2 expressed in MDCK2 cells co-expressing GFP preincubated for 30 mins followed by Hoechst 33342 addition and measured every 60 sec for 120 mins by fluorescence assay relative to control; assay type: cell-based, MDCK-II; conditions: probe Hoechst 33342, read-out: Imax
Procedure, shortened: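 MDCK II cells transfected with human ABCG2 cDNA C-terminally fused to GFP. Steady-state means vs log concentration fitted by 3- or 4-parameter logistic to give IC50.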

SMILES	Emax at 2 h
COc1cccc(Nc2cc(C)nc(-c3ccccc3)n2)c1	96%
Cc1cc(Nc2cccc(O)c2)nc(-c2ccccc2)n1	74%
Cc1cc(Nc2ccc(C#N)c(Br)c2)nc(-c2ccccc2)n1	90%
Cc1cc(Nc2cccc([N+](=O)[O-])c2)nc(-c2ccccc2)n1	80%
COc1cc(Nc2cc(C)nc(-c3ccccc3)n2)ccc1Br	100%

molecular target: T3, Broad substrate specificity ATP-binding cassette transporter ABCG2 (Homo sapiens, UniProt Q9UNQ0); experiment: Inhibition of human ABCG2 expressed in MDCK2 cells co-expressing GFP preincubated for 15 mins followed by pheophorbideA addition and measured after 2 hrs by flow cytometric analysis; assay type: cell-based, MDCK-II; conditions: not given
T3 sequence (Q9UNQ0 whole entry): T2 sequence (Q9UNQ0 whole entry)
Procedure, shortened: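 Pheophorbide A added to 0.5 µM final and incubated 2 h. Read by flow cytometry (ex 488, em 695/50 nm); GFP expression checked at 525/30 nm. IC50 from 3- or 4-parameter logistic fit.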

SMILES	IC50
COc1cccc(Nc2cc(C)nc(-c3ccccc3)n2)c1	503 nM
Cc1cc(Nc2cccc(O)c2)nc(-c2ccccc2)n1	516 nM
Cc1cc(Nc2ccc(C#N)c(Br)c2)nc(-c2ccccc2)n1	59.4 nM
Cc1cc(Nc2cccc([N+](=O)[O-])c2)nc(-c2ccccc2)n1	146 nM
COc1cc(Nc2cc(C)nc(-c3ccccc3)n2)ccc1Br	328 nM

test system: ABCG2; experiment: Therapeutic ratio of GI50 for Growth inhibition of MDCK2 cells over expressing human ABCG2 to IC50 for inhibition of human ABCG2 expressed in MDCK2 cells co-expressing GFP preincubated for 30 mins followed by Hoechst 33342 addition and measured every 60 sec for 120 mins by fluorescence assay; assay type: toxicity, cell-based; conditions: dog, MDCK2 cells overexpressing human ABCG2, probe Hoechst 33342; read-out: TI

SMILES	selectivity ratio
Cc1cc(Nc2ccc(C#N)c(Br)c2)nc(-c2ccccc2)n1	1220

molecular target: T3, Broad substrate specificity ATP-binding cassette transporter ABCG2; experiment: Inhibition of human ABCG2 expressed in MDCK2 cells co-expressing GFP preincubated for 30 mins followed by Hoechst 33342 addition and measured every 60 sec for 120 mins by fluorescence assay; assay type: cell-based, MDCK-II; conditions: not given
Procedure, shortened: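 MDCK II cells transfected with human ABCG2 cDNA C-terminally fused to GFP. Hoechst 33342 added at 1 µM final. Fluorescence (ex 355, em 460 nm) read every 60 s for 120 min. Steady-state means vs log concentration fitted by 3- or 4-parameter logistic to give IC50.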

SMILES	IC50
COc1cccc(Nc2cc(C)nc(-c3ccccc3)n2)c1	271 nM
Cc1cc(Nc2cccc(O)c2)nc(-c2ccccc2)n1	253 nM
Cc1cc(Nc2ccc(C#N)c(Br)c2)nc(-c2ccccc2)n1	119 nM
Cc1cc(Nc2cccc([N+](=O)[O-])c2)nc(-c2ccccc2)n1	130 nM
COc1cc(Nc2cc(C)nc(-c3ccccc3)n2)ccc1Br	280 nM

molecular target: Multidrug resistance-associated protein 1 (Homo sapiens, UniProt P33527); experiment: Inhibition of human ABCC1-mediated multidrug resistance in MDCK2 cells assessed as potentiation of doxorubicin-induced cytotoxicity by measuring half maximal reversal concentration after 72 hrs by MTT assay; assay type: cell-based; conditions: mdck-ii
Sequence (P33527 whole entry): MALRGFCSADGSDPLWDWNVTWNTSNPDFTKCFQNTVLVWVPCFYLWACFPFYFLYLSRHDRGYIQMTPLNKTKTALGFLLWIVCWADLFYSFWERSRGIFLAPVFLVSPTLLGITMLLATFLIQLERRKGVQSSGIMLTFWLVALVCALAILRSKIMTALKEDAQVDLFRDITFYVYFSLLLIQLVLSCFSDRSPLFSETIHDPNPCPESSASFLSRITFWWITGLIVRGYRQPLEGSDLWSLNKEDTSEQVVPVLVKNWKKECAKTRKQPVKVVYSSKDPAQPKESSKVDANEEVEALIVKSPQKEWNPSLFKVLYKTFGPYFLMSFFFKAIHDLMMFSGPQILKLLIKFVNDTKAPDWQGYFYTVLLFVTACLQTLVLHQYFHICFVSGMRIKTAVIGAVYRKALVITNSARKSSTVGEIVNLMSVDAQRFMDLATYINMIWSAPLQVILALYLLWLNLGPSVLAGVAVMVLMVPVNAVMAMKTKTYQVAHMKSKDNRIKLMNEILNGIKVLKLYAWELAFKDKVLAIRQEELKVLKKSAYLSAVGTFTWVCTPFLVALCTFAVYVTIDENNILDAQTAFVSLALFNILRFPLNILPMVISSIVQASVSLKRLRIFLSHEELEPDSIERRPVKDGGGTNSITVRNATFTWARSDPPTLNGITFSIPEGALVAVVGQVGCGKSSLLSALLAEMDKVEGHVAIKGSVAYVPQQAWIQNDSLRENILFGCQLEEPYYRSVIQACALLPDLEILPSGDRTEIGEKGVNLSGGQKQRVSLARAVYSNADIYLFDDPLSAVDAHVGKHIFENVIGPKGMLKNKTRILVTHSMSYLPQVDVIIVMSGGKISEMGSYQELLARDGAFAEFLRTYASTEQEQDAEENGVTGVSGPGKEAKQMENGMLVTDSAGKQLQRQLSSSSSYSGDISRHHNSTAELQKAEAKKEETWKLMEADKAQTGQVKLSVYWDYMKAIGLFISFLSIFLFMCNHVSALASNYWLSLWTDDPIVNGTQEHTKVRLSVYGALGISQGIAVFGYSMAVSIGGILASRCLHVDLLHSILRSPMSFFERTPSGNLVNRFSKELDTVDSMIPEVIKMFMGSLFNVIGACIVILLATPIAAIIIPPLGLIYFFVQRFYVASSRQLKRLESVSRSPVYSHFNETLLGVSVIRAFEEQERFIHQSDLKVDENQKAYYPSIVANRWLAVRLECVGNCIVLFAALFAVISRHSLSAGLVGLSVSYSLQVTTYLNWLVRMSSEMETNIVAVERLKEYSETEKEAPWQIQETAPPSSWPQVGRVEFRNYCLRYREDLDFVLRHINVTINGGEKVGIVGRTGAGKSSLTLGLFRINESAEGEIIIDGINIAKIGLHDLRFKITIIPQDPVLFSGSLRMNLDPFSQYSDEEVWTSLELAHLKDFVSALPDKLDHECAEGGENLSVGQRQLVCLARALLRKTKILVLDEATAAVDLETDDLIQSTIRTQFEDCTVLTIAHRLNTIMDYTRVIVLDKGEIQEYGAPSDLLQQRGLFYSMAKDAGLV

SMILES	inhibition (INH)
COc1cc(Nc2cc(C)nc(-c3ccccc3)n2)ccc1Br	Not Active
